The values that follow come from ChEMBL document CHEMBL3046278, “Design, synthesis and antifungal/insecticidal evaluation of novel cinnamide derivatives” (2011).

Type in all cases: functional
Assay [1] has as its system Bursaphelenchus xylophilus. Description: Nematicidal activity against Bursaphelenchus xylophilus assessed as mortality at 200 mg/L after 72 hr relative to control. The procedure, abridged:
(§1)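 Compounds dissolved in acetone and diluted with distilled water to a 200 mg L-1 working solution. Distilled water served as blank, triplicate. Mortality counted at 24, 48 and 72 h, then corrected against the negative control with Abbott's formula.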

Assay [2] relates to Bursaphelenchus xylophilus. Briefly: Nematicidal activity against Bursaphelenchus xylophilus assessed as mortality at 200 mg/L after 48 hr relative to control. The procedure, abridged:
as §1

The subject of the next assay is Rhizoctonia solani. Description: Antifungal activity against Rhizoctonia solani assessed as inhibition of mycelium growth at 50 ug/ml relative to control. The gist of the method:
(§2)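 Mycelial growth inhibition on mycelial disks, compared with untreated control, using colony diameters: (control − treatment)/(control − disk diameter) × 100. Run twice, four replicates each.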

The next assay has as its system Cytospora mali. Description: Antifungal activity against Valsa mali assessed as inhibition of mycelium growth at 50 ug/ml relative to control. The gist of the method: as §2
In assay [3] the test system is Colletotrichum lindemuthianum. Description: Antifungal activity against Colletotrichum lindemuthianum assessed as inhibition of mycelium growth at 50 ug/ml relative to control. The procedure, abridged: as §2
The test system of the next assay is Sclerotinia sclerotiorum. Briefly: Antifungal activity against Sclerotinia sclerotiorum assessed as inhibition of mycelium growth at 50 ug/ml relative to control. The gist of the method:
as §2

A further assay has as its system Botrytis cinerea. Description: Antifungal activity against Botryotinia fuckeliana assessed as inhibition of mycelium growth at 50 ug/ml relative to control. The procedure, abridged:
as §2

For another assay, the system named is Phytophthora nicotianae. Description: Antifungal activity against Phytophthora parasitica assessed as inhibition of mycelium growth at 50 ug/ml relative to control. The procedure, abridged:
as §2

Assay [4] relates to Bursaphelenchus xylophilus. Briefly: Nematicidal activity against Bursaphelenchus xylophilus assessed as mortality at 200 mg/L after 24 hr relative to control. The procedure, abridged: as §1

Each structure is given as a SMILES string.

Usually inhibition stands for the change of the read-out against control, counted positive when it falls. On to `CCc1ccc(/C(=C/C(=O)NCCc2ccc(O)cc2)c2ccnc(Cl)c2)cc1`, for which the Activity came out at 43.97% in assay [1], 33.6% in assay [2] and 14.73% in [4]. Moreover, the inhibition at 50 µg/mL in the assay with Rhizoctonia solani was 67.7%; in the assay on Cytospora mali, 24%; in assay [3] it was 24.6%; in the assay with Sclerotinia sclerotiorum it was 17%; in the assay with Botrytis cinerea it was 37%; in the assay on Phytophthora nicotianae, 28.2%.

As for `Cc1ccc(/C(=C/C(=O)NCCc2ccc(O)cc2)c2ccnc(Cl)c2)cc1C`, the Activity is recorded as 23.99% in assay [1], 14.86% in assay [2] and 3.97% in assay [4]. Moreover, the inhibition at 50 µg/mL in the assay with Rhizoctonia solani was 91%; with Cytospora mali it was -6.3%; in assay [3], 35.8%; in the assay on Sclerotinia sclerotiorum, 44%; in the assay with Botrytis cinerea it was 54%; in the assay on Phytophthora nicotianae, -18.5%.

In the case of `Cc1ccc(/C(=C/C(=O)NCCc2ccc(O)cc2)c2ccnc(Cl)c2)c(C)c1`, the results for the Activity in assay [1], in assay [2] and in [4] were 54.16%, 44.71% and 12.22%, respectively. Further, the inhibition at 50 µg/mL with Rhizoctonia solani was 13.6%; with Cytospora mali, 26%; in assay [3] it was 21.6%; in the assay on Sclerotinia sclerotiorum, 27%; in the assay with Botrytis cinerea, 38%; in the assay with Phytophthora nicotianae it was -25%.

For `CC(C)(C)c1ccc(/C(=C/C(=O)NCCc2ccc(O)cc2)c2ccnc(Cl)c2)cc1`, the values for the Activity in assay [1], in [2] and in assay [4] were 31.44%, 27.76% and 21.17%, respectively. Also, the inhibition at 50 µg/mL was 9.03% in the assay on Rhizoctonia solani; -7.8% with Cytospora mali; 39.5% in assay [3]; 29% with Sclerotinia sclerotiorum; 50% in the assay on Botrytis cinerea; -13.7% with Phytophthora nicotianae.

In the case of `Cc1ccc(/C(=C/C(=O)NCCc2ccccc2)c2ccncc2)cc1`, the Activity in assay [1] turned out to be 18.11%; in [2] it was 14.86%; in assay [4], 9.34%. For the same molecule, the inhibition at 50 µg/mL in the assay on Rhizoctonia solani was 15.5%; in the assay with Cytospora mali it was 36%; in assay [3], 32.8%; with Sclerotinia sclerotiorum it was 16%; with Botrytis cinerea, 43%; in the assay on Phytophthora nicotianae it was -17.7%.

For `CCc1ccc(/C(=C/C(=O)NCCc2ccccc2)c2ccncc2)cc1`, the Activity in assay [1] was 8.71%; in assay [2] it was 8.23%; in assay [4], 7.56%. For the same molecule, the inhibition at 50 µg/mL came to 9.68% with Rhizoctonia solani; 30% in the assay on Cytospora mali; 37.3% in assay [3]; 45% in the assay on Sclerotinia sclerotiorum; 48% with Botrytis cinerea; 5.65% in the assay on Phytophthora nicotianae.

On to `Cc1ccc(/C(=C/C(=O)NCCc2ccccc2)c2ccncc2)cc1C`, for which the Activity in assay [1] was 49.07%; in assay [2], 47.67%; in [4] it was 28.7%. Also, the inhibition at 50 µg/mL is 3.87% with Rhizoctonia solani; 18% in the assay with Cytospora mali; 17.2% in [3]; 2.7% with Sclerotinia sclerotiorum; 15% in the assay on Botrytis cinerea; -9.68% with Phytophthora nicotianae.

For the molecule `COc1ccc(CCNC(=O)/C=C(\c2ccncc2)c2ccc(C)c(C)c2)cc1OC`, the Activity in assay [1] is 19.29%; in assay [2], 16.33%; in [4], 13.65%. In addition, the inhibition at 50 µg/mL in the assay on Rhizoctonia solani was 5.81%; in the assay with Cytospora mali, 68%; in [3], 28.4%; with Sclerotinia sclerotiorum it was 11%; with Botrytis cinerea it was 52%; in the assay with Phytophthora nicotianae, -14.5%.

On to `Cc1ccc(/C(=C/C(=O)NCCc2ccc(O)cc2)c2ccncc2)cc1`, for which the Activity in assay [1] was determined as 19.29%; in assay [2] it was 16.7%; in assay [4] it was 8.27%. Moreover, the inhibition at 50 µg/mL in the assay with Rhizoctonia solani is 10.3%; with Cytospora mali, -2.3%; in assay [3], 28.4%; with Sclerotinia sclerotiorum it was 5.3%; with Botrytis cinerea, 47%; with Phytophthora nicotianae, -17.7%.

For the molecule `Cc1ccc(/C(=C/C(=O)NCCc2ccc(O)cc2)c2ccncc2)cc1C`, the Activity in assay [1] is reported as 32.22%; in [2] it was 22.6%; in assay [4], 11.86%. The inhibition at 50 µg/mL was 16.1% with Rhizoctonia solani; -2.3% in the assay with Cytospora mali; 38.8% in assay [3]; 27% in the assay on Sclerotinia sclerotiorum; 64% in the assay with Botrytis cinerea; 14.5% with Phytophthora nicotianae.

As to `Cc1ccc(/C(=C/C(=O)NCCc2ccccc2)c2ccnc(Cl)c2)cc1`, the Activity in [1] is listed as 35.35%; in assay [2], 28.13%; in assay [4], 15.8%. Further, the inhibition at 50 µg/mL in the assay with Rhizoctonia solani turned out to be 93.9%; with Cytospora mali, 48%; in assay [3], 59.7%; in the assay with Sclerotinia sclerotiorum it was 37%; in the assay on Botrytis cinerea it was 44%; with Phytophthora nicotianae, 24.4%.

Take `Cc1ccc(/C(=C/C(=O)NCCc2ccccc2)c2ccnc(Cl)c2)c(C)c1`: the values for the Activity in assay [1], in assay [2] and in assay [4] were 27.91%, 24.44% and 22.97%, respectively. Moreover, the inhibition at 50 µg/mL is 4.52% in the assay with Rhizoctonia solani; 31% with Cytospora mali; 47% in assay [3]; 24% in the assay with Sclerotinia sclerotiorum; 43% in the assay with Botrytis cinerea; 11.3% in the assay on Phytophthora nicotianae.

With `COc1ccc(/C(=C/C(=O)NCCc2ccccc2)c2ccnc(Cl)c2)cc1`, the Activity in assay [1] is on record as 42.01%; in [2], 38.82%; in [4] it was 13.65%. Moreover, the inhibition at 50 µg/mL with Rhizoctonia solani is 13.6%; in the assay on Cytospora mali, -6.3%; in [3], 43.3%; in the assay on Sclerotinia sclerotiorum, 42%; in the assay on Botrytis cinerea, 55%; in the assay on Phytophthora nicotianae, -2.42%.

As for `COc1ccc(CCNC(=O)/C=C(\c2ccnc(Cl)c2)c2ccc(C)c(C)c2)cc1OC`, the Activity in [1] amounted to 21.64%; in [2] it was 17.81%; in assay [4] it was 8.63%. Moreover, the inhibition at 50 µg/mL in the assay with Rhizoctonia solani was 23.8%; with Cytospora mali it was 36%; in assay [3], 23.9%; in the assay with Sclerotinia sclerotiorum, 28%; in the assay with Botrytis cinerea it was 33%; with Phytophthora nicotianae, 14.2%.

Take `COc1ccc(CCNC(=O)/C=C(\c2ccnc(Cl)c2)c2ccc(C)cc2C)cc1OC`: the Activity in assay [1] was determined as 38.09%; in [2], 34.02%; in assay [4] it was 19.02%. In addition, the inhibition at 50 µg/mL was found to be 35.5% in the assay on Rhizoctonia solani; 29% in the assay with Cytospora mali; 42.5% in assay [3]; 68% with Sclerotinia sclerotiorum; 40% in the assay on Botrytis cinerea; 22.6% in the assay on Phytophthora nicotianae.

Take `COc1ccc(CCNC(=O)/C=C(/c2ccc(C(C)(C)C)cc2)c2ccnc(Cl)c2)cc1OC`: the Activity in [1] is on record as 45.15%; in assay [2] it was 38.82%; in assay [4], 4.33%. For the same molecule, the inhibition at 50 µg/mL in the assay with Rhizoctonia solani was 14.8%; in the assay with Cytospora mali, 18%; in [3], 22.4%; in the assay with Sclerotinia sclerotiorum, 53%; in the assay on Botrytis cinerea, 48%; with Phytophthora nicotianae, -8.06%.

In the case of `Cc1ccc(/C(=C/C(=O)NCCc2ccc(O)cc2)c2ccnc(Cl)c2)cc1`, the Activity in assay [1] amounted to 14.2%; in assay [2], 12.65%; in assay [4], 7.56%. The inhibition at 50 µg/mL was 72.9% with Rhizoctonia solani; 29% with Cytospora mali; 16.4% in assay [3]; 29% in the assay on Sclerotinia sclerotiorum; 33% with Botrytis cinerea; -18.5% in the assay on Phytophthora nicotianae.

As to `CO/C=C(/C(=O)OC)c1ccccc1Oc1cc(Oc2ccccc2C#N)ncn1` [AZOXYSTROBIN], the inhibition at 50 µg/mL in the assay with Rhizoctonia solani is 89%; in the assay with Cytospora mali, 92%; with Sclerotinia sclerotiorum, 100%; in the assay on Botrytis cinerea, 80%; with Phytophthora nicotianae, 37.9%.

For the molecule `COC(=O)Nc1nc2ccccc2[nH]1` [CARBENDAZIM], the inhibition at 50 µg/mL with Rhizoctonia solani was 100%; with Cytospora mali, 100%; in assay [3], 82.1%; in the assay on Sclerotinia sclerotiorum, 100%; in the assay with Botrytis cinerea, 38%; in the assay on Phytophthora nicotianae it was 14.5%.

Regarding `N#Cc1c(Cl)c(Cl)c(Cl)c(C#N)c1Cl` [CHLOROTHALONIL], the inhibition at 50 µg/mL was determined as 75.5% in the assay on Rhizoctonia solani; 88% with Cytospora mali; 70% in the assay with Sclerotinia sclerotiorum; 95% in the assay with Botrytis cinerea; 63.7% in the assay with Phytophthora nicotianae.

Take `CC(C)(C)c1ccc(/C(=C/C(=O)N2CCOCC2)c2ccnc(Cl)c2)cc1` [PYRIMORPH]: the inhibition at 50 µg/mL in the assay on Rhizoctonia solani came out at 97.2%; with Sclerotinia sclerotiorum, 79%.
